# Where “and” joins values, the source holds several entries; their conditions need not be identical. Identical values can stand only once.
# System: HEK-293T
# Assay: Multiplex assay against HEK293T
# Assay type: toxicity, cell-based
# Details: human, number of replicates 2
# How it was run: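 On a CQ1 microscope at 37°C and 5% CO2, live cells were imaged after compound addition. They had been stained at seeding with Hoechst33342, BioTracker Green Microtubule Cytoskeleton Dye, MitoTracker Red and Annexin V Alexa Fluor 680. CellPathfinder machine-learning gating assigned cells to Hoechst high-intensity objects or normal cells, normal cells to healthy, pyknosed or fragmented nuclei, and pyknosed cells to mitotic or apoptotic. Tubulin, mitochondrial-mass and membrane-permeability phenotypes are per cents of healthy-nucleus cells.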
# [1] = 12 h, 1 µM, compound concentration 1 uM
# [2] = 12 h, 10 µM, compound concentration 10 uM
# [3] = 24 h, 1 µM, compound concentration 1 uM
# [4] = 24 h, 10 µM, compound concentration 10 uM
# [5] = 48 h, 1 µM, compound concentration 1 uM
# [6] = 48 h, 10 µM, compound concentration 10 uM
compound,measurement,setting,value
CCN1C(=O)N(c2c(F)c(OC)cc(OC)c2F)Cc2cnc3[nH]c(CN4CCOCC4)cc3c21 [PEMIGATINIB],Population Apoptotic (%),[1],58% and 63%
same,Population Fragmented Nuclei (%),[1],3%
same,Population Healthy Nuclei (%),[1],82% and 83%
same,Population Hoechst High Intensity Objects (%),[1],7% and 9%
same,Population Membrane Permeable-Phenotype (%),[1],3% and 0%
same,Population Mitochondria Different-Phenotype (%),[1],15% and 20%
same,Population Mitotic Cells (%),[1],41% and 36%
same,Population Normal (%),[1],92% and 90%
same,Population Pyknosed Nuclei (%),[1],13%
same,Population Tubulin-Different-Phenotype (%),[1],51% and 60%
same,Total Cell Count,[1],617 and 677
same,Population Apoptotic (%),[2],64% and 53%
same,Population Fragmented Nuclei (%),[2],4% and 2%
same,Population Healthy Nuclei (%),[2],83% and 87%
same,Population Hoechst High Intensity Objects (%),[2],12% and 8%
same,Population Membrane Permeable-Phenotype (%),[2],2%
same,Population Mitochondria Different-Phenotype (%),[2],31% and 18%
same,Population Mitotic Cells (%),[2],35% and 46%
same,Population Normal (%),[2],87% and 91%
same,Population Pyknosed Nuclei (%),[2],11% and 9%
same,Population Tubulin-Different-Phenotype (%),[2],77% and 68%
same,Total Cell Count,[2],550 and 620
same,Population Apoptotic (%),[3],41% and 56%
same,Population Fragmented Nuclei (%),[3],8% and 7%
same,Population Healthy Nuclei (%),[3],82% and 83%
same,Population Hoechst High Intensity Objects (%),[3],7% and 8%
same,Population Membrane Permeable-Phenotype (%),[3],3% and 1%
same,Population Mitochondria Different-Phenotype (%),[3],7% and 5%
same,Population Mitotic Cells (%),[3],58% and 43%
same,Population Normal (%),[3],92% and 91%
same,Population Pyknosed Nuclei (%),[3],9%
same,Population Tubulin-Different-Phenotype (%),[3],29% and 30%
same,Total Cell Count,[3],1042 and 1171
same,Population Apoptotic (%),[4],52% and 58%
same,Population Fragmented Nuclei (%),[4],4% and 5%
same,Population Healthy Nuclei (%),[4],86% and 89%
same,Population Hoechst High Intensity Objects (%),[4],12% and 11%
same,Population Membrane Permeable-Phenotype (%),[4],1%
same,Population Mitochondria Different-Phenotype (%),[4],19% and 16%
same,Population Mitotic Cells (%),[4],47% and 41%
same,Population Normal (%),[4],87% and 88%
same,Population Pyknosed Nuclei (%),[4],8% and 4%
same,Population Tubulin-Different-Phenotype (%),[4],71% and 61%
same,Total Cell Count,[4],678 and 726
same,Population Apoptotic (%),[5],17%
same,Population Fragmented Nuclei (%),[5],14% and 12%
same,Population Healthy Nuclei (%),[5],83% and 84%
same,Population Hoechst High Intensity Objects (%),[5],7% and 9%
same,Population Membrane Permeable-Phenotype (%),[5],6% and 2%
same,Population Mitochondria Different-Phenotype (%),[5],0%
same,Population Mitotic Cells (%),[5],82%
same,Population Normal (%),[5],92% and 90%
same,Population Pyknosed Nuclei (%),[5],2% and 3%
same,Population Tubulin-Different-Phenotype (%),[5],10% and 18%
same,Total Cell Count,[5],2805 and 2683
same,Population Apoptotic (%),[6],33% and 24%
same,Population Fragmented Nuclei (%),[6],9% and 10%
same,Population Healthy Nuclei (%),[6],87% and 86%
same,Population Hoechst High Intensity Objects (%),[6],13% and 12%
same,Population Membrane Permeable-Phenotype (%),[6],3% and 4%
same,Population Mitochondria Different-Phenotype (%),[6],2% and 4%
same,Population Mitotic Cells (%),[6],66% and 75%
same,Population Normal (%),[6],86% and 87%
same,Population Pyknosed Nuclei (%),[6],3%
same,Population Tubulin-Different-Phenotype (%),[6],55%
same,Total Cell Count,[6],1120 and 944
CCOC(=O)Nc1cc(-c2ccc(C)c(NS(C)(=O)=O)c2)nn2c(C)nnc12,Population Apoptotic (%),[2],36% and 38% and 52% and 40%
same,Population Fragmented Nuclei (%),[2],2% and 3%
same,Population Healthy Nuclei (%),[2],78% and 74% and 75% and 79%
same,Population Hoechst High Intensity Objects (%),[2],4% and 3%
same,Population Membrane Permeable-Phenotype (%),[2],5% and 11% and 2%
same,Population Mitochondria Different-Phenotype (%),[2],15% and 28% and 21% and 20%
same,Population Mitotic Cells (%),[2],63% and 61% and 47% and 59%
same,Population Normal (%),[2],95% and 96%
same,Population Pyknosed Nuclei (%),[2],19% and 22% and 21% and 17%
same,Population Tubulin-Different-Phenotype (%),[2],56% and 71% and 58% and 55%
same,Total Cell Count,[2],892 and 664 and 646 and 672
same,Population Apoptotic (%),[4],40% and 25% and 30% and 24%
same,Population Fragmented Nuclei (%),[4],3% and 4% and 2%
same,Population Healthy Nuclei (%),[4],82% and 86% and 84% and 85%
same,Population Hoechst High Intensity Objects (%),[4],5% and 4%
same,Population Membrane Permeable-Phenotype (%),[4],3% and 0% and 1%
same,Population Mitotic Cells (%),[4],59% and 75% and 69%
same,Population Normal (%),[4],94% and 95%
same,Population Pyknosed Nuclei (%),[4],13% and 9% and 12% and 10%
same,Population Tubulin-Different-Phenotype (%),[4],32% [middle of 4 runs]
same,Total Cell Count,[4],755 and 1187 and 821 and 806
same,Population Apoptotic (%),[6],25% and 42% and 30% and 29%
same,Population Fragmented Nuclei (%),[6],9% and 5% and 7% and 6%
same,Population Healthy Nuclei (%),[6],83% and 79% and 80% and 82%
same,Population Hoechst High Intensity Objects (%),[6],5% and 9%
same,Population Membrane Permeable-Phenotype (%),[6],0% and 1%
same,Population Mitotic Cells (%),[6],75% and 57% and 69% and 70%
same,Population Normal (%),[6],94% and 90%
same,Population Pyknosed Nuclei (%),[6],7% and 15% and 11%
same,Total Cell Count,[6],1217 and 690 and 964 and 833
CCN(CC)C/C=C/C(=O)Nc1cc2c(Nc3ccc(F)c(Cl)c3)ncnc2cc1OCC1CC1,Population Apoptotic (%),[1],61% and 46%
same,Population Fragmented Nuclei (%),[1],3% and 4%
same,Population Healthy Nuclei (%),[1],79%
same,Population Hoechst High Intensity Objects (%),[1],4% and 7%
same,Population Membrane Permeable-Phenotype (%),[1],6% and 5%
same,Population Mitochondria Different-Phenotype (%),[1],26% and 30%
same,Population Mitotic Cells (%),[1],38% and 53%
same,Population Normal (%),[1],95% and 92%
same,Population Pyknosed Nuclei (%),[1],17% and 15%
same,Population Tubulin-Different-Phenotype (%),[1],81% and 90%
same,Total Cell Count,[1],435 and 525
same,Population Apoptotic (%),[2],81% and 84%
same,Population Fragmented Nuclei (%),[2],1% and 6%
same,Population Healthy Nuclei (%),[2],68% and 69%
same,Population Hoechst High Intensity Objects (%),[2],8% and 6%
same,Population Membrane Permeable-Phenotype (%),[2],4% and 3%
same,Population Mitochondria Different-Phenotype (%),[2],76% and 83%
same,Population Mitotic Cells (%),[2],18% and 15%
same,Population Normal (%),[2],91% and 93%
same,Population Pyknosed Nuclei (%),[2],29% and 23%
same,Population Tubulin-Different-Phenotype (%),[2],84% and 78%
same,Total Cell Count,[2],283 and 298
same,Population Apoptotic (%),[3],50%
same,Population Fragmented Nuclei (%),[3],5% and 6%
same,Population Healthy Nuclei (%),[3],81% and 84%
same,Population Hoechst High Intensity Objects (%),[3],6% and 9%
same,Population Membrane Permeable-Phenotype (%),[3],4% and 5%
same,Population Mitochondria Different-Phenotype (%),[3],14% and 19%
same,Population Mitotic Cells (%),[3],50% and 49%
same,Population Normal (%),[3],93% and 90%
same,Population Pyknosed Nuclei (%),[3],12% and 8%
same,Population Tubulin-Different-Phenotype (%),[3],59% and 72%
same,Total Cell Count,[3],687 and 743
same,Population Apoptotic (%),[4],84% and 81%
same,Population Fragmented Nuclei (%),[4],2% and 4%
same,Population Healthy Nuclei (%),[4],47% and 45%
same,Population Hoechst High Intensity Objects (%),[4],10%
same,Population Membrane Permeable-Phenotype (%),[4],2% and 1%
same,Population Mitochondria Different-Phenotype (%),[4],92% and 93%
same,Population Mitotic Cells (%),[4],15% and 18%
same,Population Normal (%),[4],89%
same,Population Pyknosed Nuclei (%),[4],49%
same,Population Tubulin-Different-Phenotype (%),[4],88% and 77%
same,Total Cell Count,[4],274 and 323
same,Population Apoptotic (%),[5],30%
same,Population Fragmented Nuclei (%),[5],9%
same,Population Healthy Nuclei (%),[5],84%
same,Population Hoechst High Intensity Objects (%),[5],9% and 7%
same,Population Membrane Permeable-Phenotype (%),[5],4% and 6%
same,Population Mitochondria Different-Phenotype (%),[5],5% and 2%
same,Population Mitotic Cells (%),[5],69%
same,Population Normal (%),[5],90% and 92%
same,Population Pyknosed Nuclei (%),[5],5% and 6%
same,Population Tubulin-Different-Phenotype (%),[5],53% and 34%
same,Total Cell Count,[5],1264 and 1265
same,Population Apoptotic (%),[6],84% and 87%
same,Population Fragmented Nuclei (%),[6],7% and 11%
same,Population Healthy Nuclei (%),[6],32% and 33%
same,Population Hoechst High Intensity Objects (%),[6],8% and 15%
same,Population Membrane Permeable-Phenotype (%),[6],5% and 2%
same,Population Mitochondria Different-Phenotype (%),[6],87% and 94%
same,Population Mitotic Cells (%),[6],15% and 12%
same,Population Normal (%),[6],91% and 84%
same,Population Pyknosed Nuclei (%),[6],59% and 55%
same,Population Tubulin-Different-Phenotype (%),[6],84% and 80%
same,Total Cell Count,[6],396 and 360

# Source: ChEMBL document CHEMBL5303300, “EUbOPEN Chemogenomics Library - Multiplex” (2023)
